High-throughput results deposited in PubChem by several laboratories.
UCH37 inh: inhibitors of human deubiquitinating enzyme UCH37 | Q9Y5K5 | purified proteasome/UCH37, Ub-AMC cleavage fluorescence | inhibition, % (no concentration beside the values) | 330,000 compounds, 0.33% hits;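 active means mean inhibition over replicate wells above about 20%, limit read from the data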;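 further: 0% = compound-free wells with enzyme and 100% = wells lacking proteasome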
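Reagent: Ub-AMC substrate; assay system: Proteasome-associated human UCH37 deubiquitinase; controls: no-proteasome and no-compound wells; read-out: % inhibition of Ub-AMC cleavage fluorescence; timing: 30 min preincubation with enzyme, 25 min cleavage at room temperature; signal: AMC fluorescence from Ub-AMC cleavage, excitation 355 nm, emission 460 nm; buffer or medium: Tris-HCl pH 7.4 plus ovalbumin, ATP-MgCl2, DTT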
aDG glyco up: alpha-DG glycosylation activation; 360,000 compounds, 0.22% hits; activation, % at 10 µM; Pro5-aDG cells, alpha-DG glycosylation AlphaScreen (IIH6); 0% Pro5, 100% B10-LARGE cell signal; AID 624168;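 active means activation of at least 8% versus controls, or a plate z-score of at least 8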;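 further: Pro5 are CHO cells carrying HIG-tagged alpha-DG that lacks glycosylation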
PKA-R2B activ: activates the human PKA-R2B holoenzyme complex; P22694+P31323; PKA-R2B holoenzyme dissociation, Cy5-IP20 fluorescence polarization; R2B truncated from residue 108, S112A mutant; 0% DMSO only, 100% 113 µM cGMP; activation, % at 11.4 µM; 340,000 compounds, 0.079% hits;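 active means activation above a cutoff set at the mean over all compounds plus 3 SD, cut at about 18% in these data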;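 further: higher means more holoenzyme dissociation and a rise in polarization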
Target sequence (P31323 whole entry, looked up, other chains not shown, the tested form may be a part): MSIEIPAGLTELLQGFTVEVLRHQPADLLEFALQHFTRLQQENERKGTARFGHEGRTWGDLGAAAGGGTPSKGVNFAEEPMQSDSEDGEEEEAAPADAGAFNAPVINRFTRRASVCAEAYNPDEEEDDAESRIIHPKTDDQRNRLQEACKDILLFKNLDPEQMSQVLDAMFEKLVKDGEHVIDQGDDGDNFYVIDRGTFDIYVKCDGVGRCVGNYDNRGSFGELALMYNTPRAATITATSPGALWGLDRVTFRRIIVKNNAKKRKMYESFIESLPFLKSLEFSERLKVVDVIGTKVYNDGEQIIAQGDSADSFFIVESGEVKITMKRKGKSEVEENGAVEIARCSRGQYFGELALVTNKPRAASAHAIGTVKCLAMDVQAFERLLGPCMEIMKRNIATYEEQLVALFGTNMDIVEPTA
PKA-R1A act: PKA-R1A complex activation; 340,000 compounds, 0.083% hits; PKA-R1A dissociation, Cy5-IP20 fluorescence polarization; scaled: DMSO 0%, 113 µM cGMP 100%; AID 504707; activation, % at 11.4 µM;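 active means percent activation above the mean of all tested compounds plus 3 SD, cut at about 19% in these data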;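 further: higher means more PKAc released from R1A so a rise in polarization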
CTSL1 counter: counter-screen for PFM18AAP inhibitors: inhibitors of F. hepatica cathepsin L1; recombinant F. hepatica cathepsin L1, Z-Leu-Arg-MCA fluorescence; inhibition, % at 5.96 µM; 300,000 compounds, 0.49% hits; AID 1906;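 active means inhibition above the mean of all tested compounds plus 3 SD, set per screening campaign, cut at about 17% in these data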;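 further: 0% = plate median of test compound wells and 100% = 1 µM Z-Phe-Ala-diazomethylketone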
* = called active by the depositor; nt = no result shown. Only some compounds are listed: those with a hit (about 0.94% of all), similar ones and a draw of the others.

SMILES	UCH37 inh	aDG glyco up	PKA-R2B activ	PKA-R1A act	CTSL1 counter
Cc1cc(N/N=C/c2ccc([N+](=O)[O-])o2)nc2ccccc12	nt	8.2*	-10.4	-8.2	2.0
Cc1cc[n+](C2=C([O-])c3ccccc3C(=O)/C2=N\S(=O)(=O)c2cccs2)cc1C	6.6	-0.1	-1.8	3.0	26.5*
Nc1cc(CN2C(=O)c3ccccc3C2=O)cc(Cl)c1O	5.2	0.3	-0.2	4.2	25.1*
O=C(NN=C/C=C\c1ccccc1[N+](=O)[O-])c1ccncc1	9.1	nt	nt	nt	nt
CCCCC(=O)NC(=O)NC(c1ccccc1)c1ccccc1	6.3	-0.1	-6.3	-12.9	32.6*
CC(C)C[C@H](N)c1nnc(S(=O)(=O)Cc2ccc(F)cc2)o1	nt	0.1	-1.8	-17.5	53.8*
Cc1cccc(Cn2nnc3c2C(=O)c2ccccc2C3=O)c1	5.4	6.4	1.9	-3.9	18.9*
CC(=NNc1nc2ccccc2s1)c1cccs1	3.2	nt	nt	nt	nt
COc1cccc(N=Nc2c(=O)[nH]n3c(=O)c4c([nH]c23)CCC4)c1	20.2*	-0.3	-1.5	-5.6	2.6
CC1CC(C)CN(CCC(=O)Nc2ccc(Br)cc2)C1 (centres undefined)	2.1	0.3	-14.8	-7.2	17.6*
O=C(O)CCn1cc(/C=C2\NC(=S)N(c3ccccc3)C2=O)c(-c2ccc(Br)cc2)n1	6.7	0.0	-2.6	11.7	18.7*
Cc1cc(N=C/C=C2\N(C)c3ccccc3C2(C)C)n(CCC#N)n1	9.1	nt	nt	nt	nt
COc1cccc(NC=C2C(=O)OC3(CCCCC3)OC2=O)c1	6.1	-0.2	6.9	4.1	18.6*
Cc1ccccc1C=NNC(=O)c1ccccc1-n1cccc1	2.0	nt	nt	nt	nt
COc1cccc(-c2sc3ccc(OC)cc3c2-c2ccc(OCCN(C)C)cc2)c1	nt	8.6*	-8.4	-10.7	nt
O=C1c2ccccc2C(=O)N1CCC(c1ccc(F)cc1)c1ccco1 (centres undefined)	-1.3	-0.4	-4.7	1.4	18.0*
CN1CCN(S(=O)(=O)c2cccc(C(=O)Nc3nc(-c4ccccc4)cs3)c2)CC1	3.0	-0.1	-4.5	1.5	-1.7
CC(CC(=O)c1ccccc1)=NNC(=O)CC#N	1.1	nt	nt	nt	nt
Cc1ccccc1NS(=O)(=O)c1ccc(C(=O)N2CCC2)cc1	1.6	-0.2	-0.2	1.4	18.6*
C=C(CCC(=O)c1ccccc1)C(=O)c1ccccc1	4.1	-0.1	2.8	-9.4	41.1*
COc1ccc(S(=O)(=O)Nc2ccccc2C(=O)OC2CCCN(C)C2)cc1OC (centres undefined)	4.4	-0.2	-7.9	-3.0	27.4*
Cc1ccc(Cl)cc1N1CCN(C(=O)C2CCN(S(=O)(=O)c3cccnc3)CC2)CC1	5.0	7.5*	-6.3	-3.8	-1.1
O=C(CC(c1ccc(F)cc1)c1ccco1)N1CCOCC1 (centres undefined)	3.7	-0.1	-1.7	2.2	15.2
CN(C(=O)COC(=O)COc1ccccc1Cc1ccccc1)c1ccccc1	-1.2	-0.1	-7.0	-7.8	18.4*
CC(C)NC(=S)NN=Cc1c[nH]c2ccccc12	-0.2	nt	nt	nt	nt
SMILES	UCH37 inh	aDG glyco up	PKA-R2B activ	PKA-R1A act	CTSL1 counter
COc1ccc(C2=NN(C(N)=S)C(c3ccco3)C2)cc1 (centres undefined)	2.5	0.4	1.1	-4.1	62.5*
CN(C)C=Nc1[nH]ncc1C#N	-1.9	nt	nt	nt	nt
COc1ccc(-c2[nH]ncc2C=NNS(=O)(=O)c2ccc(Cl)cc2)cc1	3.6	nt	nt	nt	nt
O=C(Nc1ccc(N2CCN(C(=O)c3ccc(Cl)cc3)CC2)cc1)c1ccc2c(c1)OCCO2	-1.8	4.0*	4.8	-8.9	2.8
Cc1ccc(C(=O)Nc2nnc(CC(=O)NN=Cc3ccncc3)s2)cc1	2.1	nt	nt	nt	nt
O=C(/C=C/c1ccccc1Cl)NC1CCS(=O)(=O)C1 (centres undefined)	2.1	0.0	-2.4	-3.6	41.8*
Cc1coc2c1C(=O)C(=O)c1c-2ccc2c(C)cccc12	1.7	3.1	2.5	-0.3	94.2*
CC(C)C(NC(=O)COc1ccc2ccccc2c1)C(=O)NN=C/C=C/c1ccccc1 (centres undefined)	2.1	nt	nt	nt	nt
CC(C)CC(NC(=O)/C(=C\c1ccco1)NC(=O)c1ccco1)C(=O)O (centres undefined)	8.6	0.0	4.3	4.2	38.0*
CC(=O)Nc1cccc(C(C)=NNC(=O)c2cccs2)c1	2.7	nt	nt	nt	nt
CCCCCCn1c(Br)nc2c1c(=O)n(C)c(=O)n2C	1.7	0.5	-8.1	-16.4	35.2*
O=C(COC(=O)c1ccc2c(c1[N+](=O)[O-])C(=O)c1ccccc1C2=O)NC1CC1	4.2	0.0	-14.2	9.2	21.4*
N#CCn1cc(C=NNC(=O)c2cc3c(ccc4ccccc43)o2)c2ccccc21	-99.0	nt	nt	nt	nt
Brc1ccccc1C=NNc1ccccn1	0.2	nt	nt	nt	nt
O=C(NN=Cc1cccnc1)c1ccccc1Cl	0.9	nt	nt	nt	nt
O=C(O)CCC(=NNc1ccc([N+](=O)[O-])cc1)c1ccccc1	10.0	nt	nt	nt	nt
CC1=NN(/C(=N/c2nnc(C)s2)Nc2ccc(C(C)(C)C)cc2)[C@H](c2ccc(C)cc2)S1	6.0	nt	nt	nt	nt
CCCN1CCc2c(sc(NC(=O)c3ccc(S(=O)(=O)N4CCN(C(=O)OCC)CC4)cc3)c2C(N)=O)C1	0.7	12.4*	-3.8	0.9	4.0
Cc1cc(C)n(Cc2ccc(C(=O)O)cc2)n1	-2.8	-0.2	-1.8	-6.7	-0.5
Cc1cc(C)c2c3c(sc2n1)C(=O)N(c1ccccc1C)CC(=O)N3	0.8	-0.1	-2.3	-4.2	-1.9
COc1ccc(C=NNC(=O)c2cc3c(ccc4ccccc43)o2)cc1O	-49.9	nt	nt	nt	nt
CCOC(=O)c1ccc(-c2ccc(C=NNC(=O)CN(c3cccc(C)c3)S(C)(=O)=O)o2)cc1	-185.0	nt	nt	nt	nt
O=C(CNC(=O)c1ccc(S(=O)(=O)N2CCCC2)cc1)NN=Cc1ccc(Cl)cc1	0.9	nt	nt	nt	nt
OCCN1CCN(c2ncnc3c2ncn3[C@H]2CN(Cc3ccc(-c4ccccc4)cc3)C[C@@H](CO)O2)CC1	nt	1.7	nt	nt	nt
COc1ccc(C)cc1NC(=O)C(=O)NN=C(C)CC(=O)Nc1cccnc1	2.8	nt	nt	nt	nt
O=C(Nc1ccc(OC(F)(F)F)cc1)Nc1cccc([N+](=O)[O-])c1	31.1*	-0.7	3.6	7.4	-0.2
c1cnc2ncc3sccc3c2c1	28.2*	0.0	1.1	-7.1	-3.4
